Activity calls are given as the source filed them. The calls are words filed in the database; no cut-off is given here.

We go through one compound from ChEMBL document CHEMBL3046679, “Design, synthesis, and biological activities of arylmethylamine substituted chlorotriazine and methylthiotriazine compounds” (J Agric Food Chem, 2011).

One assay concerns Puccinia triticina. The assay can be described thus: Fungicidal activity against Puccinia triticina assessed as inhibition of disease development in compound treated leaf pieces at 60 ppm relative to untreated control (wheat-curative). In kind it is functional. A digest of the protocol: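 Curative wheat leaf-piece test against Puccinia triticina. Leaf pieces inoculated with spores first, then treated with formulated compound at 200, 60 or 20 ppm. Disease scored 3–9 days after inoculation as percent inhibition versus untreated controls. Values are the mean across replicates.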

A further assay deals with Lolium perenne. The assay can be described thus: Herbicidal activity against Lolium perenne (perennial ryegrass) assessed as growth inhibition at 1 kg/ha preemergence treatment by glasshouse test. Conditions: pre-emergence, read-out: GI. It is filed as functional. A digest of the protocol:
(§1)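 Glasshouse screen with pre- or postemergence application at 1.0 kg/ha. Result given as percent inhibition of plant growth; norflurazon and glyphosate used as controls.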

Another assay concerns Echinochloa crus-galli. The assay can be described thus: Herbicidal activity against Echinochloa crus-galli (barnyard grass) at 1.5 kg/ha postemergence treatment measured after 10 days by glasshouse test. It is filed as functional. To be noted: post-emergence, 240 h. A digest of the protocol: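 Glasshouse pre/postemergence test, each treatment in triplicate. Above-ground fresh weight measured 10 days after treatment. Result expressed as percent inhibition versus control, from 0 (no control) to 100 (complete control); glyphosate used as positive control.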

For assay [1], the system named is Plasmopara viticola. The assay can be described thus: Fungicidal activity against Plasmopara viticola assessed as inhibition of disease development in compound treated leaf pieces at 200 ppm relative to untreated control (grapevine-preventative). In kind it is functional. A digest of the protocol: (§2)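 Preventative leaf-piece test on host tissue (tomato, vine, wheat or barley). Formulated compound applied at 200, 60 and 20 ppm before spore inoculation. Disease scored 3–9 days after inoculation, depending on the pathogen, as percent inhibition of disease development versus untreated controls. Values are the mean across replicates.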

The next assay deals with Arabidopsis thaliana. The assay can be described thus: Herbicidal activity against Arabidopsis thaliana assessed as growth inhibition at 10 ppm by 96-well plate test. To be noted: read-out: GI. In kind it is functional. The gist of the method: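 96-well plate herbicide screen: Arabidopsis thaliana at 10 ppm and Poa annua at 32 ppm, two replicates. Plates incubated seven days in a controlled-environment cabinet. Each replicate scored 0 (no visible effect) or 99 (herbicidal effect); values are the mean of the two. Atrazine used as reference.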

The next assay relates to Stellaria media. The assay can be described thus: Herbicidal activity against Stellaria media assessed as growth inhibition at 1 kg/ha postemergence treatment by glasshouse test. In kind it is functional. Conditions: post-emergence, read-out: GI. The gist of the method: as §1
For assay [2], the system named is Blumeria graminis f. sp. tritici. The assay can be described thus: Fungicidal activity against Blumeria graminis f. sp. tritici assessed as inhibition of disease development in compound treated leaf pieces at 60 ppm relative to untreated control (wheat-preventative). In kind it is functional.
The next assay concerns Parastagonospora nodorum. The assay can be described thus: Fungicidal activity against Phaeosphaeria nodorum assessed as inhibition of disease development in compound treated leaf pieces at 60 ppm relative to untreated control (wheat preventative). It is filed as functional. A digest of the protocol: as §2
Assay [3] has as its system Alternaria solani. The assay can be described thus: Fungicidal activity against Alternaria solani assessed as inhibition of disease development in compound treated leaf pieces at 200 ppm relative to untreated control (tomato-preventative). In kind it is functional. The gist of the method: as §2
The subject of the next assay is Aphididae. The assay can be described thus: Insecticidal activity against Aphididae (aphids) assessed as mortality at 1000 ppm by leaf-disk assay. It is filed as functional, organism-based. The gist of the method:
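Leaf-disk assay at 1000 ppm, three replicates. Plates kept 5–9 days in controlled-environment cabinets. Mortality judged against untreated wells: 99 for significant mortality, 0 otherwise. Values are the mean of three; thiamethoxam and indoxacarb used as positive controls.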

In the next assay the test system is Phytophthora infestans. The assay can be described thus: Fungicidal activity against Phytophthora infestans assessed as inhibition of disease development in compound treated leaf pieces at 60 ppm relative to untreated control (tomato-preventative). It is filed as functional. The gist of the method: as §2
The test system of assay [4] is Alternaria solani. The assay can be described thus: Fungicidal activity against Alternaria solani assessed as inhibition of disease development in compound treated leaf pieces at 20 ppm relative to untreated control (tomato-preventative). It is filed as functional. The gist of the method: as §2
The test system of assay [5] is Plasmopara viticola. The assay can be described thus: Fungicidal activity against Plasmopara viticola assessed as inhibition of disease development in compound treated leaf pieces at 20 ppm relative to untreated control (grapevine-preventative). In kind it is functional. The gist of the method:
as §2

A word on the inhibition: it is the change of the read-out against control, counted positive when it falls. As for `CC(C)Nc1nc(Cl)nc(NCc2ccc(F)cc2)n1`, the inhibition at 60 ppm in the assay with Puccinia triticina worked out at 100%; in assay [2] it was 20%; with Parastagonospora nodorum, 20%; in the assay on Phytophthora infestans, 0%. Further, the figures for the inhibition of growth at 1000 g/ha in the assay on Lolium perenne and with Stellaria media were 30% and 90%, respectively. Besides, the inhibition at 1500 g/ha in the assay on Echinochloa crus-galli came out at 75.7%. The inhibition at 200 ppm in the assay on Plasmopara viticola [1] turned out to be 50%; in the assay on Alternaria solani [3], 0%. In the assay with Arabidopsis thaliana, the inhibition of growth at 10 ppm came to 99%. Also, the mortality entry in the assay with Aphididae was “inactive”. Also, the inhibition at 20 ppm with Alternaria solani [4] and with Plasmopara viticola [5] was 0% each time.
